Results as given in ChEMBL document CHEMBL3244040, “Synthesis and topical antiinflammatory properties of 17,21-bis(acetyloxy)-6beta,9-difluoro-11beta-hydroxypregna-1,4-diene-3,20-dione and related 2-halogenated compounds” (J Med Chem, 1977).
Active and inactive are the calls of the source. No cut-off for these calls is given here.

Assays:
Rattus norvegicus [1] = test: Antiinflammatory activity in rat assessed as inhibition of cotton pellet-induced granuloma weight administered topically measured per pellet; assay type: functional
In short: (§1)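 Cotton-pellet granuloma test in rats; compounds suspended in 0.5% aqueous carboxymethylcellulose applied directly to the pellets, doses up to 40 µg/pellet; at least eight rats per dose. Granuloma and thymus weights converted to mg/100 g body weight. ED30 (30% inhibition) derived from log dose–response least-squares lines with 95% confidence limits, or approximated from eye-fit linear plots.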

Rattus norvegicus [2] = test: Thymolytic activity in rat assessed as inhibition of thymus weight administered topically measured per pellet; assay type: organism-based; conditions: in vivo, topical_or_ocular; in short: as §1
Rattus norvegicus [3] = test: Antiinflammatory activity in po dosed rat assessed as inhibition of cotton pellet-induced granuloma weight administered bid for 7 days; assay type: functional, organism-based
In short: (§2)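 Rat cotton-pellet granuloma test; compounds suspended in 0.5% carboxymethylcellulose in water given orally daily for seven consecutive days, doses up to 12.5 mg/kg die; at least eight rats per dose. Granuloma and thymus weights expressed as mg/100 g body weight. ED30 (30% inhibition) from log dose–response least-squares regression with 95% confidence limits, or extrapolated from eye-fit plots.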

Rattus norvegicus [4] = test: Thymolytic activity in po dosed rat assessed as inhibition of thymus weight administered bid for 7 days; assay type: organism-based; conditions: in vivo, 168 h; in short: as §2
Rattus norvegicus [5] = test: Mineralocorticoid activity in rat assessed as sodium retention up to 1 mg/kg, sc; assay type: ADME, organism-based; parameters: dose 1 mg/kg, route subcutaneous; conditions: in vivo

Compound | ED30 (Rattus norvegicus [2]) [µg] | ED30 (Rattus norvegicus [1]) [µg] | Activity (Rattus norvegicus [3]) | Activity (Rattus norvegicus [4]) | Activity (Rattus norvegicus [5])
C[C@]12C=C(Br)C(=O)C=C1[C@H](F)C[C@H]1[C@@H]3CC[C@](O)(C(=O)CO)[C@@]3(C)C[C@H](O)[C@@]12F | > 40 | >40 |  |  | 
CC(=O)OCC(=O)[C@@]1(OC(C)=O)CC[C@H]2[C@@H]3C[C@@H](F)C4=CC(=O)C(Br)=C[C@]4(C)[C@@]3(F)[C@@H](O)C[C@@]21C [HALOPREDONE ACETATE] | > 1000 | 0.01 | inactive | Non-toxic | Non-toxic
C[C@]12C=CC(=O)C=C1[C@@H](F)C[C@H]1[C@@H]3CC[C@](O)(C(=O)CO)[C@@]3(C)C[C@H](O)[C@@]12F | 20 | 40 |  |  | 
CC(=O)OCC(=O)[C@@]1(OC(C)=O)CC[C@H]2[C@@H]3C[C@H](F)C4=CC(=O)C(Br)=C[C@]4(C)[C@@]3(F)[C@@H](O)C[C@@]21C | > 40 | >40 | inactive | Non-toxic | 
C[C@]12C=CC(=O)C=C1[C@H](F)C[C@H]1[C@@H]3CC[C@](O)(C(=O)CO)[C@@]3(C)C[C@H](O)[C@@]12F | > 40 | >40 |  |  | 
C[C@]12C=C(Cl)C(=O)C=C1[C@H](F)C[C@H]1[C@@H]3CC[C@](O)(C(=O)CO)[C@@]3(C)C[C@H](O)[C@@]12F | > 40 | >40 |  |  | 
CC(=O)OCC(=O)[C@@]1(OC(C)=O)CC[C@H]2[C@@H]3C[C@@H](F)C4=CC(=O)C(Cl)=C[C@]4(C)[C@@]3(F)[C@@H](O)C[C@@]21C | > 40 | 0.45 | inactive | Non-toxic | 
CC(=O)OCC(=O)[C@@]1(O)CC[C@H]2[C@@H]3C[C@@H](F)C4=CC(=O)C(Cl)=C[C@]4(C)[C@@]3(F)[C@@H](O)C[C@@]21C | > 40 | 9 |  |  | 
CC(=O)OCC(=O)[C@@]1(O)CC[C@H]2[C@@H]3C[C@H](F)C4=CC(=O)C=C[C@]4(C)[C@@]3(F)[C@@H](O)C[C@@]21C | 20 | 40 |  |  | 

Continued, in another order:

ED30 (Rattus norvegicus [2]) [µg] | Compound | ED30 (Rattus norvegicus [1]) [µg] | Activity (Rattus norvegicus [3]) | Activity (Rattus norvegicus [4]) | Activity (Rattus norvegicus [5])
> 40 | CC(=O)OCC(=O)[C@@]1(OC(C)=O)CC[C@H]2[C@@H]3C[C@@H](F)C4=CC(=O)C=C[C@]4(C)[C@@]3(F)[C@@H](O)C[C@@]21C | 40 |  | Non-toxic | 
> 40 | CC(=O)OCC(=O)[C@@]1(O)CC[C@H]2[C@@H]3C[C@@H](F)C4=CC(=O)C(Br)=C[C@]4(C)[C@@]3(F)[C@@H](O)C[C@@]21C | 40 |  |  | 
5 | CC(=O)OCC(=O)[C@@]1(OC(C)=O)CC[C@H]2[C@@H]3C[C@H](F)C4=CC(=O)C=C[C@]4(C)[C@@]3(F)[C@@H](O)C[C@@]21C | 0.1 | inactive | Non-toxic | 
> 40 | CC(=O)OCC(=O)[C@@]1(O)CC[C@H]2[C@@H]3C[C@@H](F)C4=CC(=O)C=C[C@]4(C)[C@@]3(F)[C@@H](O)C[C@@]21C | >40 |  |  | 
40 | CC(=O)OCC(=O)[C@@]1(OC(C)=O)CC[C@H]2[C@@H]3C[C@H](F)C4=CC(=O)C(Cl)=C[C@]4(C)[C@@]3(F)[C@@H](O)C[C@@]21C | >40 | inactive | Non-toxic | 
5 | CC1(C)O[C@@H]2C[C@H]3[C@@H]4C[C@H](F)C5=CC(=O)C=C[C@]5(C)[C@@]4(F)[C@@H](O)C[C@]3(C)[C@]2(C(=O)CO)O1 [FLUOCINOLONE ACETONIDE] | 1.02 |  |  | 
